Measured values published in ChEMBL document CHEMBL1156274, “Potent arylsulfonamide inhibitors of tumor necrosis factor-alpha converting enzyme able to reduce activated leukocyte cell adhesion molecule shedding in cancer cell models” (J Med Chem, 2010).

How the values were obtained:
[1] = biological target: Matrix metalloproteinase-14 (Homo sapiens, UniProt P50281); experiment: Inhibition of human recombinant MMP14 by fluorometric assay
Outline: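 Fluorogenic substrate Mca-Lys-Pro-Leu-Gly-Leu-Dap(Dnp)-Ala-Arg-NH2 (2 μM final). Enzymes: APMA-activated (2 mM, 2 h, 37 °C) pro-MMP-1 at 2.0 nM; MMP-14 catalytic domain at 1.0 nM. Each enzyme preincubated 4 h at 25 °C with seven inhibitor concentrations in Tris 50 mM pH 7.5, NaCl, CaCl2, Brij-35, 1% DMSO. Fluorescence (ex 325/em 395 nm) read every 15 s for 20 min.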

[2] = biological target: T1, Disintegrin and metalloproteinase domain-containing protein 17 (Homo sapiens, UniProt P78536); details: for inhibition: A2774, at 10 µM; for IC50: A2774
T1 sequence (P78536 whole entry, the tested form may be a part): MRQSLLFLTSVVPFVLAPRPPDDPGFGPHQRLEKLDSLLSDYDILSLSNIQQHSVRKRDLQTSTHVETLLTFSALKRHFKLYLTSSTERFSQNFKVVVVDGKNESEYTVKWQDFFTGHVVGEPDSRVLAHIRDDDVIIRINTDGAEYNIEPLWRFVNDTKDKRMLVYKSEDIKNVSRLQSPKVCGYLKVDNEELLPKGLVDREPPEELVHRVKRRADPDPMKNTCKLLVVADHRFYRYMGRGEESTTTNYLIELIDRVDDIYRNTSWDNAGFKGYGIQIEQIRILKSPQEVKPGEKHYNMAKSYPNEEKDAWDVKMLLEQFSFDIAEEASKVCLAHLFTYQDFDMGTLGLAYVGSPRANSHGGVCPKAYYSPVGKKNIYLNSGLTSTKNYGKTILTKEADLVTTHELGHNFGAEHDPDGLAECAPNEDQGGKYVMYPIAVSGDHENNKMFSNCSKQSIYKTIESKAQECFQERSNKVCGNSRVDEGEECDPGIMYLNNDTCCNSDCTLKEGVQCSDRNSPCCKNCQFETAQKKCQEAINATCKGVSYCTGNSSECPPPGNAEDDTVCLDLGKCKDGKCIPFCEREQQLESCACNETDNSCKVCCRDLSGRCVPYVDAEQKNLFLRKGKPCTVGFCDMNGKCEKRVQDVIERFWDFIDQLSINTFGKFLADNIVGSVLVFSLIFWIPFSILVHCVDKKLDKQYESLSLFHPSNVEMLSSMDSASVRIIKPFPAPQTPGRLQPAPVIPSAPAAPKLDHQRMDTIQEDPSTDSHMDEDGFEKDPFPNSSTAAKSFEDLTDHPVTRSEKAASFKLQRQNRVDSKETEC

[3] = biological target: T1, Disintegrin and metalloproteinase domain-containing protein 17; experiment: Inhibition of human recombinant ADAM17 by fluorometric assay
[4] = biological target: 72 kDa type IV collagenase (Homo sapiens, UniProt P08253)
Sequence of 72 kDa type IV collagenase (P08253 whole entry): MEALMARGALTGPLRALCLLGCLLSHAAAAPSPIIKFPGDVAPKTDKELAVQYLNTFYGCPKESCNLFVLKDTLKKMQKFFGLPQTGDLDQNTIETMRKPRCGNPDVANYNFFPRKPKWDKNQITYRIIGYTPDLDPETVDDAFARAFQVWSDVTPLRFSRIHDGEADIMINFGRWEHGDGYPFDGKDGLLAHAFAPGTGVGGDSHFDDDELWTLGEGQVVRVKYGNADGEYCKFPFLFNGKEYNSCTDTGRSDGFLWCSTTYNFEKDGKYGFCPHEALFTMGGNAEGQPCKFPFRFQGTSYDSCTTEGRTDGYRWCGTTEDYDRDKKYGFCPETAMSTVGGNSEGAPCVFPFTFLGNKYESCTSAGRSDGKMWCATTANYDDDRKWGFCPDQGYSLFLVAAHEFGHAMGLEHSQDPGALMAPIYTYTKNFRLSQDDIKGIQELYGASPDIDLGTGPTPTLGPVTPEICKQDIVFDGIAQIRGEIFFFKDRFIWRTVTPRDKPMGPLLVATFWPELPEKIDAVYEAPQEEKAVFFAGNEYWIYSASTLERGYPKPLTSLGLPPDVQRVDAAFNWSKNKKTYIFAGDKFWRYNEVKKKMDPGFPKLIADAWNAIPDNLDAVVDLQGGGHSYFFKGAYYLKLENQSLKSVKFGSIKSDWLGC

[5] = biological target: Matrix metalloproteinase-9 (Homo sapiens, UniProt P14780); experiment: Inhibition of MMP9 by fluorometric assay
Sequence of Matrix metalloproteinase-9 (P14780 whole entry): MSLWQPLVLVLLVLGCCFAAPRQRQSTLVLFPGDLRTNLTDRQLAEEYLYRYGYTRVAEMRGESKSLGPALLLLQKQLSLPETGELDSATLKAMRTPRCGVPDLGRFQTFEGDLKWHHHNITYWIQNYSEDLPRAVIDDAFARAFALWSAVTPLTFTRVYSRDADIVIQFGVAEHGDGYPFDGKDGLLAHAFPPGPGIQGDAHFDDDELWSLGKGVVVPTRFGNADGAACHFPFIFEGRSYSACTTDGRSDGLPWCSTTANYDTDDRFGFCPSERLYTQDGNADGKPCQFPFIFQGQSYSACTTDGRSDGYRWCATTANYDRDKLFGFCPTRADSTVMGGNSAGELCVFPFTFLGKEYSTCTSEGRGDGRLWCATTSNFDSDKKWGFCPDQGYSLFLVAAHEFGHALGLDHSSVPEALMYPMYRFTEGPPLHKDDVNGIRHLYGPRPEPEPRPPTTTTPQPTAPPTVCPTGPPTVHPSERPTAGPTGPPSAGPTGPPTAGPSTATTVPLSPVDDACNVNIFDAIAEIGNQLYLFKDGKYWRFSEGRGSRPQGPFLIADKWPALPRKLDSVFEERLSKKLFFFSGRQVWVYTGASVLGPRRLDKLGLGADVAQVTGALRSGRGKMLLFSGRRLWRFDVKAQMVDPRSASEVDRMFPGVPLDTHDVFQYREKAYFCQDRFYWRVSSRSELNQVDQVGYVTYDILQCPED

Interstitial collagenase = biological target: T2, Interstitial collagenase (Homo sapiens, UniProt P03956); experiment: Inhibition of MMP1 by fluorometric assay
T2 sequence (P03956 whole entry): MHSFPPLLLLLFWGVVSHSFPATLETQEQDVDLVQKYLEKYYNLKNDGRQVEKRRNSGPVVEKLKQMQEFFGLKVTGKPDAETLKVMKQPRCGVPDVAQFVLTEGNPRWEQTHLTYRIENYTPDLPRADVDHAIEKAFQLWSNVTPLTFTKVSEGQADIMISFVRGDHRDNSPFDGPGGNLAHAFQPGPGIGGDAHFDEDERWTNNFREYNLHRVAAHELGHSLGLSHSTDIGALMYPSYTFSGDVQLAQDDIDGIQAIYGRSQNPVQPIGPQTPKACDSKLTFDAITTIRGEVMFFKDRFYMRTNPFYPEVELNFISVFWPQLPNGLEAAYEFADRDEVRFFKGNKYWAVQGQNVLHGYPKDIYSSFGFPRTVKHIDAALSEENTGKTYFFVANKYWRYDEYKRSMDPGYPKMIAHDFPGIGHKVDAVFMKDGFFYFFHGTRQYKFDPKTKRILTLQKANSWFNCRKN

[6] = biological target: T3, Disintegrin and metalloproteinase domain-containing protein 10 (Homo sapiens, UniProt O14672); experiment: Inhibition of human recombinant ADAM10 by fluorometric assay
T3 sequence (O14672 whole entry): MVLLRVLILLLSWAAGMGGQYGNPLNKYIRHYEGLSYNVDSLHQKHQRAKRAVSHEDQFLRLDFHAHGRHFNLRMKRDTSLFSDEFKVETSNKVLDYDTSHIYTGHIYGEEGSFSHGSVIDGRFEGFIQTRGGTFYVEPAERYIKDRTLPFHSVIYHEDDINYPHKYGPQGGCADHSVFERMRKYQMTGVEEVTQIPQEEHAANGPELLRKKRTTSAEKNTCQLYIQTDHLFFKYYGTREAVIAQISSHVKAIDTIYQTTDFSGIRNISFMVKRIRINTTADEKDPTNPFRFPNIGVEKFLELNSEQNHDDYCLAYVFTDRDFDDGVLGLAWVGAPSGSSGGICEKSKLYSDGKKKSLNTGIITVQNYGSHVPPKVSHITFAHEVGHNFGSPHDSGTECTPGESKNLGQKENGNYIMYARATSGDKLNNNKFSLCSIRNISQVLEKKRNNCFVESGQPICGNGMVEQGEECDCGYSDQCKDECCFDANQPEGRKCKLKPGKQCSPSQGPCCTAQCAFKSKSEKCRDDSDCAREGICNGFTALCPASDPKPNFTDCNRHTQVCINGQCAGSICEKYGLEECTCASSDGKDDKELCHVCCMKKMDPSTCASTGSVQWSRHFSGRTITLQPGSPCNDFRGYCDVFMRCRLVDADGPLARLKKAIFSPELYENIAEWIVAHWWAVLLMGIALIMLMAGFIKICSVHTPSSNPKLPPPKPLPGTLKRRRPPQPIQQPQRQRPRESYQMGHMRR
Outline: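 Recombinant human ADAM-10 (20 nM) preincubated with seven inhibitor concentrations for 1 h at 37 °C in Tris 25 mM, ZnCl2 25 μM, Brij-35 0.005%, pH 9. Fluorogenic substrate Mca-Lys-Pro-Leu-Gly-Leu-Dap(Dnp)-Ala-Arg-NH2 at 10 μM final. Fluorescence (ex 325/em 395 nm) monitored every 15 s for 20 min. IC50 from initial velocities versus inhibitor-free control; mean of three independent experiments in duplicate.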

[7] = biological target: T1, Disintegrin and metalloproteinase domain-containing protein 17; experiment: Inhibition of ADAM17 in human MDA-MB-468 cells assessed as inhibition of EGF-induced sALCAM release by ELISA; type: cell-based
[8] = biological target: T1, Disintegrin and metalloproteinase domain-containing protein 17; experiment: Inhibition of ADAM17 in human GI-CA-N cells assessed as inhibition of constitutive sALCAM release by ELISA; type: cell-based
[9] = Cytotoxicity against human A2774 cells after 72 hrs by MTT assay; type: cell-based; details: a2774, 72 h
Outline: (§1)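 Cell lines grown in RPMI 1640 with 10% heat-inactivated FCS, 2 mM glutamine and penicillin-streptomycin at 37 °C, 5% CO2. Seeded at 2 × 10^3 cells/well and exposed to a range of inhibitor concentrations (DMSO stocks) for 24, 48 or 72 h at 37 °C. MTT added for 4 h, formazan dissolved in DMSO, absorbance read at 540 nm; mean of triplicates.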

[10] = biological target: T1, Disintegrin and metalloproteinase domain-containing protein 17; experiment: Inhibition of ADAM17 in human A2774 cells assessed as inhibition of pervanadate-induced sALCAM release by ELISA; type: cell-based
[11] = biological target: T1, Disintegrin and metalloproteinase domain-containing protein 17; experiment: Inhibition of ADAM17 in human MCF7 cells assessed as inhibition of pervanadate-induced sALCAM release by ELISA; type: cell-based
[12] = biological target: T1, Disintegrin and metalloproteinase domain-containing protein 17; experiment: Inhibition of ADAM17 in human A2774 cells assessed as inhibition of constitutive sALCAM release by ELISA; type: cell-based
SK-OV-3 = experiment: Cytotoxicity against human SKOV3 cells after 72 hrs by MTT assay; type: cell-based; details: sk-ov-3, 72 h; outline: as §1
[13] = biological target: T1, Disintegrin and metalloproteinase domain-containing protein 17; experiment: Inhibition of ADAM17 in human GI-CA-N cells assessed as inhibition of pervanadate-induced sALCAM release by ELISA; type: cell-based
[14] = biological target: T1, Disintegrin and metalloproteinase domain-containing protein 17; experiment: Inhibition of ADAM17 in human A2774 cells assessed as inhibition of EGF-induced sALCAM release by ELISA; type: cell-based
[15] = biological target: T1, Disintegrin and metalloproteinase domain-containing protein 17; experiment: Inhibition of ADAM17 in human MDA-MB-468 cells assessed as inhibition of constitutive sALCAM release by ELISA; type: cell-based
MDA-MB-468 = experiment: Cytotoxicity against human MDA-MB-468 cells after 72 hrs by MTT assay; type: cell-based; details: mda-mb-468, 72 h; outline: as §1
[16] = biological target: T1, Disintegrin and metalloproteinase domain-containing protein 17; experiment: Inhibition of ADAM17 in human MCF7 cells assessed as inhibition of constitutive sALCAM release by ELISA; type: cell-based
[17] = biological target: T1, Disintegrin and metalloproteinase domain-containing protein 17; experiment: Inhibition of ADAM17 in human MDA-MB-468 cells assessed as inhibition of pervanadate-induced sALCAM release by ELISA; type: cell-based
MCF7 = experiment: Cytotoxicity against human MCF7 cells after 72 hrs by MTT assay; type: cell-based; details: mcf7, 72 h; outline: as §1
[18] = biological target: T1, Disintegrin and metalloproteinase domain-containing protein 17; experiment: Inhibition of ADAM17 in human SKOV3 cells assessed as inhibition of constitutive sALCAM release by ELISA; type: cell-based, SK-OV-3
[19] = Cytotoxicity against human GI-CA-N cells after 72 hrs by MTT assay; type: cell-based; outline: as §1
[20] = biological target: T1, Disintegrin and metalloproteinase domain-containing protein 17; experiment: Inhibition of ADAM17 in human MCF7 cells assessed as inhibition of EGF-induced sALCAM release by ELISA; type: cell-based
[21] = biological target: T1, Disintegrin and metalloproteinase domain-containing protein 17; experiment: Inhibition of ADAM17 in human SKOV3 cells assessed as inhibition of EGF-induced sALCAM release by ELISA; type: cell-based, SK-OV-3

SMILES	IC50 [1] [nM]	inhibition [2] [%]	IC50 [3] [nM]	IC50 [4] [nM]	IC50 [5] [nM]	IC50 (Interstitial collagenase) [nM]	also measured
COc1ccc(S(=O)(=O)N(OC(C)C)[C@@H](C(=O)NO)C(C)C)cc1	240	0	10000	190	170	1100	–
CC(=O)NCC[C@@H](NS(=O)(=O)c1ccc(Br)cc1)C(=O)NO	300	–	110	190	190	1500	IC50 [6]: 2300 nM
CC#CCOc1ccc(S(=O)(=O)N(CC(C)C)[C@H](CCN2C(=O)c3ccccc3C2=O)C(=O)NO)cc1	29	–	59	21	13	400	IC50 [6]: 2000 nM
CC(C)ON(CC(=O)NO)S(=O)(=O)c1ccc(-c2ccccc2)cc1	–	0	120000	–	–	–	–
COc1ccc(S(=O)(=O)N(CC(C)C)[C@@H](C(=O)NO)C(C)C)cc1	16	9	1100	29	7.2	56	–
CC#CCOc1ccc(S(=O)(=O)N[C@H](CCN2C(=O)c3ccccc3C2=O)C(=O)NO)cc1	4.3	–	0.7	4.2	3.5	350	IC50 [7]: 280 nM; IC50 [2]: 15 nM; IC50 [8]: 97 nM; Activity [9]: Not Active; IC50 [10]: 15 nM; IC50 [11]: 51 nM; IC50 [12]: 1100 nM; Activity (SK-OV-3): Not Active; IC50 [13]: 73 nM; IC50 [14]: 550 nM; IC50 [15]: 1700 nM; Activity (MDA-MB-468): Not Active; IC50 [16]: 1400 nM; IC50 [17]: 800 nM; Activity (MCF7): Not Active; IC50 [18]: 2.6 µM; Activity [19]: Not Active; IC50 [6]: 190 nM; IC50 [20]: 760 nM; IC50 [21]: 4.3 nM
O=C(CNS(=O)(=O)c1ccc(Br)cc1)NO	360	13	3900	40	290	270	–
COc1ccc(S(=O)(=O)N(Cc2cccnc2)[C@@H](C(=O)NO)C(C)C)cc1.Cl [CGS-27023A]	–	33	160	–	–	–	IC50 [7]: 750 nM; IC50 [8]: 4400 nM; Activity [9]: Not Active; IC50 [10]: 380 nM; IC50 [11]: 750 nM; IC50 [12]: 18000 nM; Activity (SK-OV-3): Not Active; IC50 [13]: 1100 nM; IC50 [14]: 3200 nM; IC50 [15]: 1400 nM; Activity (MDA-MB-468): Not Active; IC50 [16]: 6900 nM; IC50 [17]: 10000 nM; Activity (MCF7): Not Active; IC50 [18]: 13 µM; Activity [19]: Not Active; IC50 [6]: 890 nM; IC50 [20]: 3000 nM; IC50 [21]: 110 nM
COc1ccc(S(=O)(=O)N(CC(=O)NO)CC(C)C)cc1	13	26	2300	13	4.8	–	–
CC(C)CN(CC(=O)NO)S(=O)(=O)c1ccc(-c2ccccc2)cc1	–	14	53000	–	–	–	–
O=C(CNS(=O)(=O)c1ccc(-c2ccccc2)cc1)NO	–	35	2400	–	–	–	–
CC(=O)NCC[C@@H](NS(=O)(=O)c1ccc(-c2ccccc2)cc1)C(=O)NO	34	–	300	0.7	8.6	196	–
CC#CCOc1ccc(S(=O)(=O)N[C@H](CCNC(=O)OCc2ccccc2)C(=O)NO)cc1	210	–	1.6	17	46	1100	IC50 [7]: 110 nM; IC50 [2]: 11 nM; IC50 [8]: 90 nM; Activity [9]: Not Active; IC50 [10]: 11 nM; IC50 [11]: 53 nM; IC50 [12]: 260 nM; Activity (SK-OV-3): Not Active; IC50 [13]: 500 nM; IC50 [14]: 890 nM; IC50 [15]: 420 nM; Activity (MDA-MB-468): Not Active; IC50 [16]: 1600 nM; IC50 [17]: 1100 nM; Activity (MCF7): Not Active; Activity [19]: Not Active; IC50 [6]: 240 nM; IC50 [20]: 420 nM; IC50 [21]: 3.2 nM
O=C(NO)[C@@H](CCN1C(=O)c2ccccc2C1=O)NS(=O)(=O)c1ccc(Br)cc1	0.9	–	210	1.5	1.1	4	–
COc1ccc(S(=O)(=O)NCC(=O)NO)cc1	210	32	–	–	–	–	–
COc1ccc(S(=O)(=O)N(CC(=O)NO)OC(C)C)cc1	9500	0	180000	5000	4100	110000	–
O=C(NO)[C@@H](CCN1C(=O)c2ccccc2C1=O)NS(=O)(=O)c1ccc(-c2ccccc2C(F)(F)F)cc1	1800	–	44000	390	430	5000	–
